Data taken from ChEMBL document CHEMBL5058577, “EUbOPEN Chemogenomics Library 2 (Multiplex)” (2022).

System: U2OS
Assay: Multiplex assay against U2OS
Format: toxicity, cell-based
Settings: human
In short: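 Phenotypes for tubulin, mitochondrial mass and membrane permeability are expressed as per cents of healthy-nucleus cells. Cells were stained live at seeding with Hoechst33342, BioTracker Green Microtubule Cytoskeleton Dye, MitoTracker Red and Annexin V Alexa Fluor 680, then imaged after compound addition on a CQ1 microscope at 37°C and 5% CO2. Machine-learning gating in CellPathfinder separated Hoechst high-intensity objects from normal cells, divided normal cells by nuclear state (healthy, pyknosed, fragmented) and divided pyknosed cells into mitotic or apoptotic.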

[1] = 12 h, 1 µM, compound concentration 1 uM, replicate 1
[2] = 12 h, 1 µM, compound concentration 1 uM, replicate 2
[3] = 12 h, 10 µM, compound concentration 10 uM, replicate 1
[4] = 12 h, 10 µM, compound concentration 10 uM, replicate 2
[5] = 24 h, 1 µM, compound concentration 1 uM, replicate 1
[6] = 24 h, 1 µM, compound concentration 1 uM, replicate 2
[7] = 24 h, 10 µM, compound concentration 10 uM, replicate 1
[8] = 24 h, 10 µM, compound concentration 10 uM, replicate 2
[9] = 48 h, 1 µM, compound concentration 1 uM, replicate 1
[10] = 48 h, 1 µM, compound concentration 1 uM, replicate 2
[11] = 48 h, 10 µM, compound concentration 10 uM, replicate 1
[12] = 48 h, 10 µM, compound concentration 10 uM, replicate 2

CN1CCN(c2nc3cc(C(F)(F)F)ccc3n3cccc23)CC1.O=C(O)/C=C\C(=O)O.O=C(O)/C=C\C(=O)O was tested, and the “Population Apoptotic (%)” value [1] was 77%, the “Population Fragmented Nuclei (%)” value [1] was 17% and the “Population Healthy Nuclei (%)” value [1] was 75%. The “Population Hoechst High Intensity Objects (%)” value [1] was 1%, the “Population Membrane Permeable-Phenotype (%)” value [1] was 4% and the “Population Mitochondria Different-Phenotype (%)” value [1] was 0%. For the same compound, the “Population Mitotic Cells (%)” value [1] was 22%, the “Population Normal (%)” value [1] was 98% and the “Population Pyknosed Nuclei (%)” value [1] was 6%. The “Population Tubulin-Different-Phenotype (%)” value [1] was 1%, the “Total Cell Count” value [1] was 266 and the “Population Apoptotic (%)” value [2] was 100%. For the same compound, the “Population Fragmented Nuclei (%)” value [2] was 18%, the “Population Healthy Nuclei (%)” value [2] was 73% and the “Population Hoechst High Intensity Objects (%)” value [2] was 0%. The “Population Membrane Permeable-Phenotype (%)” value [2] was 8%, the “Population Mitochondria Different-Phenotype (%)” value [2] was 2% and the “Population Mitotic Cells (%)” value [2] was 0%. The “Population Normal (%)” value [2] was 99%, the “Population Pyknosed Nuclei (%)” value [2] was 8% and the “Population Tubulin-Different-Phenotype (%)” value [2] was 3%. The “Total Cell Count” value [2] was 111, the “Population Apoptotic (%)” value [3] was 66% and the “Population Fragmented Nuclei (%)” value [3] was 31%. The “Population Healthy Nuclei (%)” value [3] was 53%, the “Population Hoechst High Intensity Objects (%)” value [3] was 1% and the “Population Membrane Permeable-Phenotype (%)” value [3] was 18%. The “Population Mitochondria Different-Phenotype (%)” value [3] was 45%, the “Population Mitotic Cells (%)” value [3] was 33% and the “Population Normal (%)” value [3] was 98%. For the same compound, the “Population Pyknosed Nuclei (%)” value [3] was 15%, the “Population Tubulin-Different-Phenotype (%)” value [3] was 19% and the “Total Cell Count” value [3] was 218. The “Population Apoptotic (%)” value [4] was 88%, the “Population Fragmented Nuclei (%)” value [4] was 25% and the “Population Healthy Nuclei (%)” value [4] was 68%. For the same compound, the “Population Hoechst High Intensity Objects (%)” value [4] was 2%, the “Population Membrane Permeable-Phenotype (%)” value [4] was 13% and the “Population Mitochondria Different-Phenotype (%)” value [4] was 41%. For the same compound, the “Population Mitotic Cells (%)” value [4] was 11%, the “Population Normal (%)” value [4] was 97% and the “Population Pyknosed Nuclei (%)” value [4] was 6%. The “Population Tubulin-Different-Phenotype (%)” value [4] was 21%, the “Total Cell Count” value [4] was 135 and the “Population Apoptotic (%)” value [5] was 85%. The “Population Fragmented Nuclei (%)” value [5] was 17%, the “Population Healthy Nuclei (%)” value [5] was 73% and the “Population Hoechst High Intensity Objects (%)” value [5] was 2%. For the same compound, the “Population Membrane Permeable-Phenotype (%)” value [5] was 5%, the “Population Mitochondria Different-Phenotype (%)” value [5] was 1% and the “Population Mitotic Cells (%)” value [5] was 14%. The “Population Normal (%)” value [5] was 97%, the “Population Pyknosed Nuclei (%)” value [5] was 9% and the “Population Tubulin-Different-Phenotype (%)” value [5] was 3%. The “Total Cell Count” value [5] was 300, the “Population Apoptotic (%)” value [6] was 92% and the “Population Fragmented Nuclei (%)” value [6] was 13%. For the same compound, the “Population Healthy Nuclei (%)” value [6] was 77%, the “Population Hoechst High Intensity Objects (%)” value [6] was 0% and the “Population Membrane Permeable-Phenotype (%)” value [6] was 8%. The “Population Mitochondria Different-Phenotype (%)” value [6] was 4%, the “Population Mitotic Cells (%)” value [6] was 7% and the “Population Normal (%)” value [6] was 99%. The “Population Tubulin-Different-Phenotype (%)” value [6] was 4%, the “Total Cell Count” value [6] was 136 and the “Population Apoptotic (%)” value [7] was 76%. For the same compound, the “Population Fragmented Nuclei (%)” value [7] was 31%, the “Population Healthy Nuclei (%)” value [7] was 57% and the “Population Hoechst High Intensity Objects (%)” value [7] was 3%. For the same compound, the “Population Membrane Permeable-Phenotype (%)” value [7] was 16%, the “Population Mitochondria Different-Phenotype (%)” value [7] was 41% and the “Population Mitotic Cells (%)” value [7] was 24%. For the same compound, the “Population Normal (%)” value [7] was 96%, the “Population Pyknosed Nuclei (%)” value [7] was 10% and the “Population Tubulin-Different-Phenotype (%)” value [7] was 14%. For the same compound, the “Total Cell Count” value [7] was 244, the “Population Apoptotic (%)” value [8] was 78% and the “Population Fragmented Nuclei (%)” value [8] was 19%. For the same compound, the “Population Healthy Nuclei (%)” value [8] was 71%, the “Population Membrane Permeable-Phenotype (%)” value [8] was 17% and the “Population Mitochondria Different-Phenotype (%)” value [8] was 36%. For the same compound, the “Population Mitotic Cells (%)” value [8] was 21%, the “Population Pyknosed Nuclei (%)” value [8] was 9% and the “Population Tubulin-Different-Phenotype (%)” value [8] was 16%. The “Total Cell Count” value [8] was 156, the “Population Apoptotic (%)” value [9] was 87% and the “Population Fragmented Nuclei (%)” value [9] was 14%. The “Population Healthy Nuclei (%)” value [9] was 77%, the “Population Hoechst High Intensity Objects (%)” value [9] was 2% and the “Population Membrane Permeable-Phenotype (%)” value [9] was 4%. For the same compound, the “Population Mitochondria Different-Phenotype (%)” value [9] was 0%, the “Population Mitotic Cells (%)” value [9] was 12% and the “Population Normal (%)” value [9] was 97%. For the same compound, the “Population Pyknosed Nuclei (%)” value [9] was 7%, the “Population Tubulin-Different-Phenotype (%)” value [9] was 2% and the “Total Cell Count” value [9] was 447. For the same compound, the “Population Apoptotic (%)” value [10] was 85%, the “Population Fragmented Nuclei (%)” value [10] was 17% and the “Population Healthy Nuclei (%)” value [10] was 75%. The “Population Hoechst High Intensity Objects (%)” value [10] was 1%, the “Population Membrane Permeable-Phenotype (%)” value [10] was 6% and the “Population Mitochondria Different-Phenotype (%)” value [10] was 5%. The “Population Mitotic Cells (%)” value [10] was 14%, the “Population Normal (%)” value [10] was 98% and the “Population Tubulin-Different-Phenotype (%)” value [10] was 3%. For the same compound, the “Total Cell Count” value [10] was 187, the “Population Apoptotic (%)” value [11] was 78% and the “Population Fragmented Nuclei (%)” value [11] was 31%. For the same compound, the “Population Healthy Nuclei (%)” value [11] was 52%, the “Population Hoechst High Intensity Objects (%)” value [11] was 4% and the “Population Membrane Permeable-Phenotype (%)” value [11] was 16%. For the same compound, the “Population Mitochondria Different-Phenotype (%)” value [11] was 17%, the “Population Mitotic Cells (%)” value [11] was 21% and the “Population Normal (%)” value [11] was 95%. For the same compound, the “Population Pyknosed Nuclei (%)” value [11] was 16%, the “Population Tubulin-Different-Phenotype (%)” value [11] was 12% and the “Total Cell Count” value [11] was 299. For the same compound, the “Population Apoptotic (%)” value [12] was 81%, the “Population Fragmented Nuclei (%)” value [12] was 21% and the “Population Healthy Nuclei (%)” value [12] was 67%. For the same compound, the “Population Hoechst High Intensity Objects (%)” value [12] was 3%, the “Population Membrane Permeable-Phenotype (%)” value [12] was 10% and the “Population Mitochondria Different-Phenotype (%)” value [12] was 16%. For the same compound, the “Population Mitotic Cells (%)” value [12] was 18%, the “Population Normal (%)” value [12] was 96% and the “Population Pyknosed Nuclei (%)” value [12] was 11%. For the same compound, the “Population Tubulin-Different-Phenotype (%)” value [12] was 9% and the “Total Cell Count” value [12] was 202.
